Shown are actives, neighbours in structure and some others; about 2% of the full set was active somewhere.
SR-BI HDL uptake: inhibitors of mouse SR-BI mediated HDL lipid uptake; inhibition, % at 12.5 µM; 0.96% of 320,000 active; ldlA[mSR-BI] CHO cells, DiI-HDL uptake fluorescence, 3 h;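 active means mean replicate inhibition of at least 70% and a set share of replicates each scoring 70 or more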;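 further: 0% = median of neutral control wells and 100% = median of positive control wells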
Target sequence (Q61009 whole entry, looked up): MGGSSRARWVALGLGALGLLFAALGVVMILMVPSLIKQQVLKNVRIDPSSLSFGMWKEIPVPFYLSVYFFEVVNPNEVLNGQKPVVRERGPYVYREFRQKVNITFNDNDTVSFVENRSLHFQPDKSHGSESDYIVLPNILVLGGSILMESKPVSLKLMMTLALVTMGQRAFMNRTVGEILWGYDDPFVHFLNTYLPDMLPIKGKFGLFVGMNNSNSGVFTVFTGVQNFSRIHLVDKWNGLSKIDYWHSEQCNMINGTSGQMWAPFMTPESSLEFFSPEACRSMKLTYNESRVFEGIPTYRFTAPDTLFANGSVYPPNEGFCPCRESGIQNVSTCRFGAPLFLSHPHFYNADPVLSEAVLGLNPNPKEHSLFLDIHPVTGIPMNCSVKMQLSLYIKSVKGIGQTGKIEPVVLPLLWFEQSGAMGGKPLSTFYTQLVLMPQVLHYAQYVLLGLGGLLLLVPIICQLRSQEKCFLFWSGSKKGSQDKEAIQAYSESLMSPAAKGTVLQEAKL
XiGFP reactiv: activators of X-chromosome reactivation in mouse fibroblasts; activation, % at 7.58 µM; AID 743238; XiGFP mouse fibroblasts, % GFP-positive cells imaging, 3 d; cells co-treated with 5-aza-dC sensitizer; scaled so ellipticine positive control = 100%; 0.055% of 360,000 active;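 active means mean normalized replicate activation at least 10% and every replicate at or above 10%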;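 further: 0% = median of on-plate neutral control wells and 100% = ellipticine 6 µM median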
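System: XiGFP fibroblasts, SV40-immortalized. Medium: DMEM plus 5-aza-dC sensitizer. Doses: single point. Timing: 3 d treatment, 15 min room-temperature fixation. Control set: ellipticine 6 µM.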
HGIII-sPLA2 inh: Blocks human group III sPLA2 activity; Q9NZ20; inhibition, % at 12.2 µM; 0.56% of 370,000 active; QFRET BODIPY PC-A2 liposome hydrolysis, fluorescence;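 active means inhibition above mean plus 3 SD of compounds lying within the high and low control bounds, cut at about 19% in these data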;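 further: 0% = median of test compound wells and 100% = no enzyme DMSO wells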
ARNT TACC3 PPI: ARNT/TACC3 interaction disruption; inhibition, % at 9.99 µM; AlphaScreen His-ARNT PAS-B/GST-TACC3 binding, luminescence; TACC3 fragment carries E629A point mutation; 0.66% of 390,000 active;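 active means mean inhibition of replicates at least 50% and at least half of replicates each reaching 50%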;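 further: 0% = complete ARNT plus TACC3 wells and 100% = ARNT alone without TACC3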
NSD2 inh: blocks human histone methyltransferase NSD2; NSD2 peptide methylation, AlphaScreen, 120 min; inhibition, % at 12.5 µM; 0.54% of 310,000 active; AID 743445; in the data active means inhibition above about 50%
SR-BI uptake up: SR-BI HDL lipid transfer activation | 0.096% of 320,000 active | CHO ldlA[mSR-BI] cells, DiI-HDL uptake fluorescence, 3 h; 100 = double the neutral-control signal | activation, % at 12.5 µM;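 active means mean replicate activation of at least 60% and every replicate at or above 60%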;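 further: 0% = median plate neutral-control signal and 100% = twice that signal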
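Material: SR-BI-overexpressing, LDLR-lacking CHO cells; schedule: compound exposure 3 h, 37 °C; reagent: DiI-labelled HDL at 10 µg/mL final; technique: bottom-read fluorescence, 550/595 nm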
Alpha artifact: counter-screen for NSD2 inhibitors: AlphaScreen artifacts; shares compounds with NSD2 inh; AlphaScreen artifact counterscreen, preloaded methylated H4 peptide; AC35, µM (highest dose often 10 µM), for inactives: at the highest dose activity change, negative = signal loss; 9.4% of 1,500 active; call rule not given here
An asterisk follows results filed as active.

`O=C(C[C@H]1C=C[C@@H](NC(=O)Nc2cc(F)ccc2F)[C@@H](CO)O1)Nc1ccccc1` gave XiGFP reactiv 0 and ARNT TACC3 PPI -2.
`Cn1c(=O)c2c(nc(CN3CCc4ccccc4C3)n2CCc2ccccc2)n(C)c1=O` gave NSD2 inh 69* and Alpha artifact -4%.
`CCC1=NN2C(=N)/C(=C\c3ccc(SCc4ccco4)o3)C(=O)N=C2S1` gave SR-BI HDL uptake -6, HGIII-sPLA2 inh -9, ARNT TACC3 PPI 7, NSD2 inh 103*, SR-BI uptake up 6 and Alpha artifact -7%.
For CC(C)Cn1c(-c2csc3ccccc23)n[nH]c1=S the results were SR-BI HDL uptake 3, HGIII-sPLA2 inh 13, ARNT TACC3 PPI -19, NSD2 inh 4 and SR-BI uptake up -3.
CC1CCC(C(C)C)C(OC(=O)CSc2nccc(=O)[nH]2)C1 (configuration not stated) was read as SR-BI HDL uptake -8, HGIII-sPLA2 inh -10, ARNT TACC3 PPI -6, NSD2 inh 11 and SR-BI uptake up 8.
Cc1ccc(C(=O)NNC(=O)C2CCN(S(=O)(=O)c3ccc(C)cc3)CC2)cc1 was read as SR-BI HDL uptake 21, XiGFP reactiv 0, HGIII-sPLA2 inh -9, ARNT TACC3 PPI -3, NSD2 inh -2 and SR-BI uptake up -21.
For O=C(Cn1nc(-c2ccccc2)ccc1=O)Nc1ccc(N2CCN(C(=O)c3ccccc3)CC2)cc1 the results were SR-BI HDL uptake 11, HGIII-sPLA2 inh -11, ARNT TACC3 PPI 8, NSD2 inh 1 and SR-BI uptake up -11.
Cc1ccc(C(=O)N2CCCCC2)cc1NC1=C(Cl)C(=O)N(Cc2ccccc2)C1=O was read as SR-BI HDL uptake -6, XiGFP reactiv 0, HGIII-sPLA2 inh -17, ARNT TACC3 PPI 0, NSD2 inh 1 and SR-BI uptake up 6.
Screening O=C(/C=C/c1ccco1)Nc1cccc(C(=O)Nc2ccccc2C(=O)O)c1 returned SR-BI HDL uptake -18, XiGFP reactiv 0, HGIII-sPLA2 inh -23, ARNT TACC3 PPI 3, NSD2 inh 76*, SR-BI uptake up 18 and Alpha artifact 0%.
`CCN1CCN(C(=O)CN(c2ccccc2C)S(C)(=O)=O)CC1` gave SR-BI HDL uptake -3, HGIII-sPLA2 inh 2, ARNT TACC3 PPI 2, NSD2 inh -1 and SR-BI uptake up 3.
`COc1ccc(-c2csc(Nc3ccc(S(=O)(=O)Nc4cc(C)on4)cc3)n2)cc1C` gave SR-BI HDL uptake 17, XiGFP reactiv 0, HGIII-sPLA2 inh -111, ARNT TACC3 PPI 5, NSD2 inh 63*, SR-BI uptake up -17 and Alpha artifact -2%.
`Cc1cccc(Nc2nc(NCc3ccco3)nc(N)c2[N+](=O)[O-])c1` gave SR-BI HDL uptake 33, XiGFP reactiv 0, HGIII-sPLA2 inh -4, ARNT TACC3 PPI -2, NSD2 inh 96*, SR-BI uptake up -33 and Alpha artifact -5%.
O=C(N/N=C/c1ccc(F)cc1)c1cc(-c2ccccn2)nc2ccccc12 was read as SR-BI HDL uptake 30, XiGFP reactiv 0, HGIII-sPLA2 inh 1, ARNT TACC3 PPI -2, NSD2 inh -1 and SR-BI uptake up -30.
For O=C(NNC(=O)c1cccs1)c1ccc(Cl)c([N+](=O)[O-])c1 the results were SR-BI HDL uptake -3, XiGFP reactiv 0, HGIII-sPLA2 inh 0, ARNT TACC3 PPI -2, NSD2 inh 54*, SR-BI uptake up 3 and Alpha artifact -6%.
Cc1onc(-c2c(Cl)cccc2Cl)c1C(=O)ONC(=O)c1cc(C(F)(F)F)cc(C(F)(F)F)c1 was read as SR-BI HDL uptake -7, XiGFP reactiv 0, HGIII-sPLA2 inh 12, ARNT TACC3 PPI -5, NSD2 inh 59*, SR-BI uptake up 7 and Alpha artifact 0%.
For CC(=O)c1c(C)[nH]c(C(=O)CSc2nnc(-c3ccco3)n2Cc2ccccc2)c1C the results were SR-BI HDL uptake 80*, HGIII-sPLA2 inh -43, NSD2 inh 58*, SR-BI uptake up -80 and Alpha artifact -1%.
CC1(C)CC(=O)C(Sc2ccccc2)=C(O)C1 was read as SR-BI HDL uptake -19, XiGFP reactiv 2, HGIII-sPLA2 inh -4, ARNT TACC3 PPI -1, NSD2 inh -3 and SR-BI uptake up 19.
`CCOc1cnn(-c2cc(Oc3ccc(C)cc3)ncn2)c(=O)c1Cl` gave SR-BI HDL uptake 14, HGIII-sPLA2 inh -4, ARNT TACC3 PPI -2, NSD2 inh -10 and SR-BI uptake up -14.
Screening CN(C)c1cccc2c1c(NC(=O)Nc1ccccc1)nn2C returned SR-BI HDL uptake 44, XiGFP reactiv 0, HGIII-sPLA2 inh 19, ARNT TACC3 PPI 2, NSD2 inh 88*, SR-BI uptake up -44 and Alpha artifact -1%.
For CCOc1ccc(-c2nnc(SCc3nc4ccccc4[nH]3)n2N)cc1 the results were SR-BI HDL uptake 6, HGIII-sPLA2 inh 4, ARNT TACC3 PPI 1, NSD2 inh 72*, SR-BI uptake up -6 and Alpha artifact -4%.
Screening COc1ccc(C2CC(=O)c3c(C)nc(N4CCN(c5ccccc5)CC4)nc3C2)cc1 (configuration not stated) returned SR-BI HDL uptake 18, HGIII-sPLA2 inh 7, ARNT TACC3 PPI -12, NSD2 inh 53*, SR-BI uptake up -18 and Alpha artifact -6%.
`Cc1ccc(S(=O)(=O)N(C)CC(=O)NCCCn2ccnc2)cc1` gave XiGFP reactiv 1, HGIII-sPLA2 inh 1, ARNT TACC3 PPI 6, NSD2 inh 115* and Alpha artifact -4%.
`Cc1ccc(C(=O)CSc2nnc(-c3ccccn3)n2-c2ccccc2)cc1` gave HGIII-sPLA2 inh -40 and NSD2 inh 0.
Screening CCOc1ccc(NC(=S)Nc2ccc3nsnc3c2)cc1 returned SR-BI HDL uptake 10, XiGFP reactiv 0, HGIII-sPLA2 inh -2, ARNT TACC3 PPI 39, NSD2 inh 136*, SR-BI uptake up -10 and Alpha artifact 2%.
For CC(=NNc1ccc2ccccc2n1)c1ccccc1O the results were SR-BI HDL uptake 33, XiGFP reactiv 0, HGIII-sPLA2 inh -1, ARNT TACC3 PPI 28, NSD2 inh 8 and SR-BI uptake up -33.

High-throughput results from PubChem.
